The record followed here is ChEMBL document CHEMBL3525967, “In vitro glucuronidation of the antibacterial triclocarban and its oxidative metabolites” (Drug Metab Dispos, 2012).

SMILES strings stand for the structures.

The subject of data set [1] is Liver microsome. The data set can be described thus: Drug metabolism in Sprague-Dawley rat liver microsomes assessed as retention time at 10 uM by LC-UV-MS method in presence of UDPGA. The class given is ADME.
Data set [2] is described as follows: Drug metabolism in cynomolgus monkey liver microsomes after 30 mins by LC-ESI-MS analysis. Format: ADME, Macaca fascicularis. The procedure, abridged: (§1)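 2'-OH-TCC at 0.2, 0.5, 1, 2, 3, 5, 10 and 50 µM incubated with liver microsomes (alamethicin, MgCl2, saccharolactone, UDPGA; 37 °C), sampled at 5, 10, 15 and 30 min. Samples ≥5 µM diluted 1:9 in ACN; LC-ESI-MS. KM and vmax fitted from rate vs concentration; intrinsic clearance derived from these; mean and SD of three.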

The nature of data set [3]: Drug metabolism in B6C3F1 mouse liver microsomes after 30 mins by LC-ESI-MS analysis. The class given is ADME. The essentials: as §1
For orientation: Microsomes from liver hold many membrane-bound enzymes, among them those of drug oxidation.

The target in data set [4] is T1, UDP-glucuronosyltransferase 1A4 (Homo sapiens, UniProt P22310).
T1 sequence (P22310 whole entry): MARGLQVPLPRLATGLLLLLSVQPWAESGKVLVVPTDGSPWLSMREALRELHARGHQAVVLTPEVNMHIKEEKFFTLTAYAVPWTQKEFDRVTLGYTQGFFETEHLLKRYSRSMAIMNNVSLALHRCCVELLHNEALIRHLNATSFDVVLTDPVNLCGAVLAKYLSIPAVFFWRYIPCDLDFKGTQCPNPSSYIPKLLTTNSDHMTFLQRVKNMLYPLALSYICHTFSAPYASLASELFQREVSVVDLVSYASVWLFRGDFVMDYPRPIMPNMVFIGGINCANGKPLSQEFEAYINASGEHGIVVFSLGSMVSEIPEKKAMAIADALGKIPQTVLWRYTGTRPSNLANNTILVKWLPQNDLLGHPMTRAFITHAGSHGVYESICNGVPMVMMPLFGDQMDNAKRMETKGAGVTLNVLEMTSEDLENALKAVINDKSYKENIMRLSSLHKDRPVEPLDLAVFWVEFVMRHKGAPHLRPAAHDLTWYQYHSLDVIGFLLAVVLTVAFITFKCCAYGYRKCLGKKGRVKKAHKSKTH
The data set can be described thus: Drug metabolism assessed as human UGT1A4-mediated N-glucuronide-triclocarban formation expressed in baculovirus infected insect sf9 cells incubated for 5 mins prior to UDPGA addition measured after 5 to 30 mins by LC-UV analysis. The class given is ADME. The essentials: (§2)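 Microsomes or UGT Supersomes (5 µg protein) were held 15 min on ice with alamethicin in 100 mM potassium phosphate pH 7.4. TCC was added at 10 µM (2% DMSO) with 10 mM MgCl2 and 10 mM saccharolactone, pre-warmed 5 min at 37 °C, then started with UDPGA. Samples at 5, 10, 15 and 30 min were quenched in ACN. Product was read by LC-UV at 265 nm; rate came from regression over time, three incubations.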

The target in data set [5] is T2, UDP-glucuronosyltransferase 1A10 (Homo sapiens, UniProt Q9HAW8).
T2 sequence (Q9HAW8 whole entry): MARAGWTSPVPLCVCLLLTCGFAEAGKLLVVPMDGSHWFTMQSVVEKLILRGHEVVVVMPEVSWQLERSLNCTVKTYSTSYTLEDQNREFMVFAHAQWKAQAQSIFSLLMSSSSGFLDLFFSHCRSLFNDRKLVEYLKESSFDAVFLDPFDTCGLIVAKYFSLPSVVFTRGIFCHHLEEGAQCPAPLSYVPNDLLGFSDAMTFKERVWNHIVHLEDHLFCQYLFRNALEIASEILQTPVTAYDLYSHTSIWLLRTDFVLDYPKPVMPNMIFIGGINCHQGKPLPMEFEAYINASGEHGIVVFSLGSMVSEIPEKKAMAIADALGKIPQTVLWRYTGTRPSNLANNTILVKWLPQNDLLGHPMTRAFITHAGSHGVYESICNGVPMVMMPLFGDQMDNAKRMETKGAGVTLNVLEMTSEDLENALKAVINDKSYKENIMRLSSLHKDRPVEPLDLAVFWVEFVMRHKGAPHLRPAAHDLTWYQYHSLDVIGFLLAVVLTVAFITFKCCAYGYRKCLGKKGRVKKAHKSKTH
The experiment in a line: Drug metabolism assessed as human UGT1A10-mediated N-glucuronide-triclocarban formation expressed in baculovirus infected insect sf9 cells incubated for 5 mins prior to UDPGA addition measured after 5 to 30 mins by LC-UV analysis. Format: ADME. The essentials:
as §2

The subject of data set [6] is Liver microsome. The experiment in a line: Drug metabolism in human liver microsomes assessed as N'-glucuronide-triclocarban formation incubated for 5 mins prior to UDPGA addition measured after 30 mins by LC-UV-ESI-MS/MS analysis. The following applies: 0.5 h. Format: ADME. The procedure, abridged: (§3)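 Pooled human kidney or liver microsomes (liver: 25 mixed-gender donors), 5 µg protein, in 200 µL 100 mM potassium phosphate pH 7.4. Alamethicin pre-treated on ice 15 min. Final 10 µM TCC (2% DMSO), with 10 mM MgCl2 and 10 mM saccharolactone, preincubated 5 min at 37 °C. Started with UDPGA (20 mM stock). Sampled at 5, 10, 15 and 30 min into ACN containing 1 µM DCC internal standard.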

Data set [7] concerns Liver microsome. The data set can be described thus: Drug metabolism in Sprague-Dawley rat liver microsomes assessed as N'-glucuronide-triclocarban formation incubated for 5 mins prior to UDPGA addition measured after 5 to 30 mins by LC-UV analysis. The class given is ADME. The procedure, abridged: as §2
Data set [8] is described as follows: Drug metabolism in human kidney microsomes assessed as N-glucuronide-triclocarban formation incubated for 5 mins prior to UDPGA addition measured after 5 to 30 mins by LC-UV analysis. The class given is ADME. The essentials: as §3
Data set [9] concerns the target T1, UDP-glucuronosyltransferase 1A4. The data set can be described thus: Drug metabolism assessed as human UGT1A4-mediated N'-glucuronide-triclocarban formation expressed in baculovirus infected insect sf9 cells incubated for 5 mins prior to UDPGA addition measured after 5 to 30 mins by LC-UV analysis. Format: ADME. The procedure, abridged: as §2
For data set [10], the target named is T3, UDP-glucuronosyltransferase 1A8 (Homo sapiens, UniProt Q9HAW9).
T3 sequence (Q9HAW9 whole entry): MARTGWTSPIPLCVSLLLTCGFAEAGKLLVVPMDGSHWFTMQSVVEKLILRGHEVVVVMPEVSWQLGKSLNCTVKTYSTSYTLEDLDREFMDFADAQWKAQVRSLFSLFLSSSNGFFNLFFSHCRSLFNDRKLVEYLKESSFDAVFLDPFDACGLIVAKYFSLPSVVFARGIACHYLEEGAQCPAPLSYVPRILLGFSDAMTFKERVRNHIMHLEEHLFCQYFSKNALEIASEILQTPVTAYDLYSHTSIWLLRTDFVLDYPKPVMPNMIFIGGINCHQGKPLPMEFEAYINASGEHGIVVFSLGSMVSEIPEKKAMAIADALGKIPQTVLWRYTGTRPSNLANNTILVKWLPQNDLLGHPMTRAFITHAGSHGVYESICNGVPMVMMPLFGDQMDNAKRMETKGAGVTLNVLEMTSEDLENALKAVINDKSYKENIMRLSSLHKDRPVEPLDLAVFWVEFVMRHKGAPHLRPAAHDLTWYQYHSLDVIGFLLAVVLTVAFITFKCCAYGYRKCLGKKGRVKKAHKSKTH
The experiment in a line: Drug metabolism assessed as human UGT1A8-mediated N'-glucuronide-triclocarban formation expressed in baculovirus infected insect sf9 cells incubated for 5 mins prior to UDPGA addition measured after 5 to 30 mins by LC-UV analysis. The class given is ADME. The procedure, abridged: as §2

`O=C(Nc1ccc(Cl)c(O)c1)Nc1ccc(Cl)c(Cl)c1`: the Retention_time in the data set on Liver microsome [1] was 2.26 min.

For the compound `O=C(Nc1ccc(Cl)c(Cl)c1)Nc1ccc(Cl)cc1O`, the Michaelis constant (Km) (commonly the concentration of substrate that gives half-maximal velocity) at 0.5 h in [2] (liver microsomes) was found to be 1400 nM; in data set [3] (B6C3F1, mouse, liver microsomes), 2460 nM. Further, the maximal velocity (Vmax) – broadly, the rate approached at saturating substrate – in data set [2] (microsomes, 0.5 h) is reported as 26.7 nmol/min/mg; in [3] (mouse, microsomes, 0.5 h), 1.45 nmol/min/mg.

For `O=C(Nc1ccc(Cl)cc1)Nc1ccc(Cl)c(Cl)c1` [TRICLOCARBAN], the Drug metabolism result in [4] is “metabolite_not_detected”; in data set [5] it was “metabolite_not_detected”; with Liver microsome [6] it was “metabolite_detected”; in the data set with Liver microsome [7], “metabolite_not_detected”; in [8], “metabolite_not_detected”; in data set [9] it was “metabolite_not_detected”. For the same compound, in data set [10], the Drug metabolism result is “metabolite_not_detected”.
